Results on 19 compounds are retold here after ChEMBL document CHEMBL1146825, “Triaryl methane derivatives as antiproliferative agents” (Bioorg Med Chem Lett, 2004).

Assay [1] has as its system NIH3T3. Nature of the assay: Mitogen-induced cell proliferation assay to evaluate the antiproliferative effect in NIH 3T3 cells. As to conditions: Mus musculus. It is filed as functional, cell-based. Put shortly: (§1)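 NIH 3T3 mouse fibroblasts given a mitogenic stimulus (e.g. PDGF or bFGF) for 10 h, then [3H]thymidine added. Cultured a further 21 h at 37 C, 5% CO2, then washed four times with DME. Acid-precipitable radioactivity extracted with cold 10% TCA, neutralized with 0.3 N NaOH, and counted by scintillation.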

The subject of assay [2] is NIH3T3. Nature of the assay: Percent inhibition at 10 uM determined against mouse NIH 3T3 cells. It is filed as functional. Put shortly: as §1
Assay [3] relates to NCI-H460. Kind of assay: Effect of 25 uM compound on NCI-H460 non-small cell lung cancer cells cycle progression in G0G1 phase by flow cytometry. Format: functional, Homo sapiens. Put shortly:
(§2)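 NCI-H460 cells serum-starved 56 h, then released into complete medium containing compound (25 or 50 uM) or 0.1% DMSO vehicle for 16 h. Harvested, washed in cold PBS, fixed in 70% ethanol at 4 C for at least 4 h. Treated with ribonuclease and propidium iodide 30 min at 37 C. DNA content read by flow cytometry; percent of cells in G0-G1, S and G2-M.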

Assay [4] relates to NCI-H460. Nature of the assay: Effect of 50 uM compound on NCI-H460 non-small cell lung cancer cells cycle progression in G2-M phase by flow cytometry. It is filed as functional, Homo sapiens. The method in brief:
as §2
On the technique in general: A flow cytometer gives signals particle by particle.

In assay [5] the test system is NCI-H460. Nature of the assay: Effect of 25 uM compound on NCI-H460 non-small cell lung cancer cells cycle progression in G2M phase by flow cytometry. Format: functional, Homo sapiens. The method in brief:
as §2

Assay [6] deals with NCI-H460. Kind of assay: Effect of 50 uM compound on NCI-H460 non-small cell lung cancer cells cycle progression in S phase by flow cytometry. Format: functional, Homo sapiens. The method in brief: as §2
Assay [7] deals with NCI-H460. Nature of the assay: Effect of 25 uM compound on NCI-H460 non-small cell lung cancer cells cycle progression in S phase by flow cytometry. Format: functional, Homo sapiens. The method in brief: as §2
The subject of assay [8] is NCI-H460. Nature of the assay: Effect of 50 uM compound on NCI-H460 non-small cell lung cancer cells cycle progression in G0G1 phase by flow cytometry. Format: functional, Homo sapiens. Put shortly:
as §2

What is called IC50 is the concentration that inhibits the measured activity by half. For `OC(c1ccccc1)(c1ccc(Br)cc1)c1ccc(Br)cc1`, the IC50 in assay [1] amounted to 500 nM.

In turn, `OC(c1ccccc1)(c1ccccc1)C1CCCCC1` came in with an IC50 in assay [1] of 9500 nM.

`Clc1ccccc1C(c1ccccc1)c1ccccc1` [2-CHLOROPHENYL-BISPHENYLMETHANE(MAJOR)] yielded an IC50 in assay [1] of 3900 nM.

Turning to `Nc1ccc(C(O)(c2ccc(N)cc2)c2ccc(N)cc2)cc1`, the IC50 in assay [1] was 200 nM.

Broadly, the inhibition is the drop in the measured response relative to a control, in per cent. The low end stands for little suppression, the high end for strong suppression. In the case of `CCOC(c1ccccc1)(c1ccccc1)c1ccc(-c2ccccc2)cc1`, the inhibition at 10 µM in assay [2] was determined as 99%. In addition, the IC50 in assay [1] amounted to 2200 nM.

Compound `N#CC(c1ccccc1)(c1ccccc1)c1ccc([N+](=O)[O-])cc1` returned an IC50 in assay [1] of 1700 nM.

Compound `OC(c1ccccc1)(c1ccccc1)c1ccccc1` [TRIPHENYLMETHANOL] yielded an inhibition at 10 µM in assay [2] of 99%. This compound gave an IC50 in assay [1] of 2000 nM.

Turning to `OC(Cc1ccccc1)(c1ccccc1)c1ccccc1`, the Cell stood at 46.8% in assay [3]; 5% in assay [4]; 8.57% in assay [5]; 25.09% in assay [6]; 44.63% in assay [7]; 69.91% in assay [8]. Further, in assay [2], the inhibition at 10 µM worked out at 98%. In assay [1], this compound came in with a half-inhibitory concentration (IC50) of 400 nM.

Compound `CCOC(=O)C(c1ccccc1)(c1ccccc1)N1CCCCC1` showed an IC50 in assay [1] of 2200 nM.

As for `OC(c1ccccc1)(c1ccccc1)c1ccccc1Cl`, the IC50 in assay [1] came to 2100 nM. The IC50 values of the last two compounds are within 1.5-fold of each other.

Regarding `OC(c1ccccc1)(c1ccccc1)c1ccc(Cl)cc1`, inhibition in assay [1] was half-maximal at 800 nM (IC50).

On to `Cc1ccc(C(O)(c2ccc(C)cc2)c2ccc(C)cc2)cc1`, for which, in assay [1], the IC50 worked out at 3000 nM. Compared with the last compound, the IC50 is about 3.8-fold higher.

Consider `O=C(O)CC(c1ccccc1)(c1ccccc1)c1ccccc1Cl`, for which it took 1200 nM to reach half-maximal inhibition in assay [1] (IC50).

Turning to `OC(c1ccccc1)(c1ccccc1)c1ccc(C(F)(F)F)cc1`, half-maximal inhibition in assay [1] (IC50) required 3100 nM. Against the preceding compound, the IC50 is about 2.6-fold higher.

On to `N#CC(c1ccccc1)(c1ccccc1)c1ccccc1Cl`, for which inhibition in assay [1] was half-maximal at 2200 nM (IC50). The IC50 values of the last two compounds are within 1.5-fold of each other.

The compound `Oc1ccccc1C(O)(c1ccccc1)c1ccccc1Cl` (stereo not given) returned an inhibition at 10 µM in assay [2] of 99%. This compound came in with an IC50 in assay [1] of 1000 nM.

Consider `O=[N+]([O-])c1ccc(C(O)(c2ccccc2)c2ccccc2)c(Cl)c1`, for which testing at 10 µM in assay [2] gave an inhibition of 94%. This compound gave an IC50 in assay [1] of 300 nM.

In the case of `N#CC(c1ccccc1)(c1ccccc1)C1CCCCC1`, in assay [1], the IC50 came out at 900 nM.

With `OC(c1ccccc1)(c1ccccc1)c1cccc2ccccc12`, in assay [1], the midpoint of inhibition, the IC50, lay at 1600 nM.
